Source: PubChem (several laboratories)
A selection: hits, their analogues and other compounds. The true share with any hit is near 1.1%.
hK5 inh = kallikrein 5 (human) inhibition; Q9Y337; recombinant hK5, fluorogenic AMC substrate cleavage; inhibition, % at 5 µM; 210,000 compounds, 0.59% hits;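 active = inhibition of 40% or more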;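 also: 0% = enzyme controls without compound and 100% = no-enzyme blanks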
Target sequence (Q9Y337 67-293 limits assumed): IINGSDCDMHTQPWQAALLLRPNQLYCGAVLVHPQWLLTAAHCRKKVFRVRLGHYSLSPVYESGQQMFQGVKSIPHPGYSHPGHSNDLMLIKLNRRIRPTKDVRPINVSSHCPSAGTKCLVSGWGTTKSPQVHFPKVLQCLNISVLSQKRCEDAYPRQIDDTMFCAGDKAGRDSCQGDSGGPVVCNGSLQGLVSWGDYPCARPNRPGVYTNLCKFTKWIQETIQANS
FXIa inh = blocks human coagulation factor XIa protease activity; inhibition, % at 5 µM; 220,000 compounds, 0.14% hits; AID 798; purified FXIa, Boc-Glu-Ala-Arg-AMC fluorogenic substrate; P03951;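 active = inhibition of at least 40%; inactive = inhibition below 40%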;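 also: fluorescence of freed AMC excited at 355 nm; 0% = enzyme without compound and 100% = no enzyme blank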
thrombin 1536 = inhibitors of human thrombin. P00734. alpha-thrombin, Boc-VPR-AMC fluorogenic substrate cleavage. inhibition, % at 5 µM. 220,000 compounds, 0.26% hits. AID 1046;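 active = inhibition at or above 40%; inactive = inhibition below 40%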;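 also: 0% = enzyme with no compound and 100% = wells without enzyme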
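System: Human alpha-thrombin protein | Medium: pH 7.5 Tris (50 mM) with NaCl 150 mM, Tween 20 0.05% | Times: Enzyme reaction carried out at room temperature | Detection: AMC fluorescence, 355/460 nm | Evaluation: Percent inhibition scaled between no-compound controls and no-enzyme blanks | Benchmarks: Enzyme without compound as high, wells lacking enzyme as low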
FXIIa inh 1536 = inhibitors of human coagulation factor XIIa | purified FXIIa, Boc-QGR-AMC fluorogenic substrate, 2 h | 220,000 compounds, 0.3% hits | P00748 | inhibition, % at 5 µM | AID 800; in the data active = inhibition above about 40%;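 also: 0% = enzyme with no compound and 100% = blank without enzyme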
Furin inh = inhibitors of human furin; inhibition, % at 20 µM or 30 µM; AID 463115; P09958; purified furin, fluorogenic substrate cleavage; 220,000 compounds, 0.061% hits; in the data active = inhibition above about 25%
* marks the source's active call; other numbers are inactive results; · = no result given; ! = not active in a repeat.

SMILES	hK5 inh	FXIa inh	thrombin 1536	FXIIa inh 1536	Furin inh
Clc1ccc(-c2cccs2)nn1	0	-3	-1	4	-19
COc1ccc(CNC(=O)c2cc3c(=O)n4ccccc4nc3n(Cc3ccco3)c2=N)cc1	·	·	·	·	-22
COCCNC(=S)NN=C1CCC(c2ccccc2)CC1 (stereo not drawn)	-2	-3	-3	5	-15
O=C(O)/C=C/C(=O)N1CCN(C(c2ccccc2)c2ccccc2)CC1	-11	4	6	3	-13
NC(=O)COC(=O)c1ccc(Cl)c(S(=O)(=O)N2CCN(c3ccc(F)cc3)CC2)c1	45*	33	20	24	-2
O=C(COC(=O)c1c2ccccc2cc2ccccc12)Nc1ncc(C(F)(F)F)cc1Cl	59*	15	8	0	0
CC(=O)n1nc(-c2ccccc2)nc1NCc1ccc(N(C)C)cc1	-24	-6	61*	-7	-20
CCOC(=O)c1cc(C)sc1/N=C/C1C(=O)CC(C)(C)CC1=O	-15	1	-2	0	26*
CCn1c(SCC(N)=O)nnc1C(C)C	-1	-2	97*	8	-24
COC(=O)c1c(C)oc(C)c1S(=O)(=O)NC(c1ccccc1)c1ccccc1	0	0	-2	9	-19
CNC(=S)N1CCC(NC(=O)c2ccco2)CC1	18	44*	29	25	-8
CCC(=O)C1=C(N2CCCC2)CC(C)(C)CC1=O	47*	3	11	27	-18
Nc1cccc(-c2nc3ccccc3s2)c1	-1	-6	-11	-19	-14
Cc1ccc(CNC(=O)C(C)OC(=O)c2ccco2)cc1 (stereo not drawn)	-14	9	4	19	-21
O=C(CSc1nccc(=O)[nH]1)c1cc2ccccc2o1	46*	-7	-5	2	-12
CCNC(=S)N1CCC(NC(=O)c2ccco2)CC1	-2	-1	2	5	-10
CC1Cc2ccccc2N1C(=O)C1CCCCN1S(=O)(=O)c1ccccc1 (stereo not drawn)	41*	14	32	31	-14
CCC(CC)c1nnc(NC(=O)CN2C(=O)c3ccccc3C2=O)s1	-26	-7	-1	-5	-11
C=CCn1c(C)c(C(C)=O)c(N2CCN(C(c3ccccc3)c3ccccc3)CC2)nc1=S	0	-7	6	9	-5
Cc1cccc(CC(=O)N2CCC(N3CCC(C(=O)N4CCOCC4)CC3)CC2)c1	·	0	-2	6	-12
Cc1ccc(C(=O)Nc2ccc3c(c2)CCC3)o1	84*	19	11	23	-9
COC(=O)Cc1c(C)nc2nc[nH]n2c1=O	54*	-3	14	48*	-14
COCCCNC(=O)C(C#N)c1nc2ccccc2nc1N1CCN(Cc2ccccc2)CC1 (stereo not drawn)	-2	0	-8	6	11
CCOC(=O)c1c(/N=C/C2=C(O)CCCC2=O)sc(C)c1C	-8	-5	-4	4	28*
C=C(C)c1cccc(C(C)(C)NC(=O)Nc2ccc(C(C)=O)cc2)c1	72*	12	36	11	-14
SMILES	hK5 inh	FXIa inh	thrombin 1536	FXIIa inh 1536	Furin inh
CCOC(=O)c1oc2ccccc2c1NC(=O)c1ccccc1OC	60*	1	-12	17	-18
COc1ccc(Cc2noc(CN3CCN(Cc4csc(C)n4)CC3)n2)cc1OC	·	5	0	5	-20
COC(=O)c1ccc(CNC(=O)c2ccc(COc3ccccc3)cc2)cc1	-7	-1	1	11	2
Cc1ccc(/C=N/n2cnnc2)s1	53*	9	18	16	-3
O=[N+]([O-])c1ccc(Nc2ccc(F)cc2)nc1	55*	1	23	7	2
C/C(Cc1ccccc1)=N\NC(=O)CNC(=O)c1cccc(Cl)c1	-1	8	4	-3	-15
Fc1ccc(SCCc2ccccn2)cc1	-2	-1	-2	40*!	-20
CCOc1cc(S(=O)(=O)NCc2ccccc2)ccc1Br	-8	-6	-2	1	-8
COc1cc(C(=O)OCC(C)=O)ccc1OCc1c(C)noc1C	42*	42*	·	38	-7
CCN(CCNS(=O)(=O)c1ccc2c(c1)oc(=O)n2C)c1ccccc1	42*	-2	-5	6	-35
